Experimental data from different studies.
Protocols differ between the studies behind these lines.
MMP13: Collagenase 3 (MMP13, Homo sapiens, UniProt P45452)

For Cn1cc(-c2cc(F)cc(N3CCn4c(cc5c4CCCC5)C3=O)c2CO)cc(Nc2ccc(N3CCN(C4COC4)CC3)cn2)c1=O, the inhibition was -3% (Tyrosine-protein kinase Tec (TEC, Homo sapiens, UniProt P42680); enzyme activity, inhibitor; 0.1 µM).
With C[C@H](C(=O)N[C@H]1COc2ccccc2[C@@H]1S(C)(=O)=O)c1ccc(F)cc1 the inhibition was -4% (MMP13; enzyme activity, inhibitor; 10 µM).
O=C(NC[C@H](O)CO)[C@@H]1C[C@H](c2ccccc2)CCN1 (mixture of isomers) has an inhibition of -11.2% (Beta-3 adrenergic receptor (ADRB3, Homo sapiens, UniProt P13945); ligand displacement, radioligand; 10 µM).
With COc1ccc(S(=O)(=O)N2CCCCC2)cc1C the inhibition was < 30% (Thyrotropin-releasing hormone receptor (TRHR, Homo sapiens, UniProt P34981); ligand displacement, radioligand; 10 µM).
The inhibition of O=C(Nc1cccnn1)N1CCN([C@@H]2CCOc3cc(C(F)(F)F)ccc32)CC1 is reported as -13% (Prostaglandin E2 receptor EP2 subtype (PTGER2, Homo sapiens, UniProt P43116); cell-free assay; 20 µM).
The inhibition of CCOC(=O)c1ccc(OC(=O)CCCCCNC(=N)N)cc1 is reported as 13% (MMP13; enzyme activity, inhibitor; 10 µM).
The inhibition of C#Cc1n[nH]c2c(-c3cn(C(C)c4ccccn4)c(=O)[nH]c3=O)cc(F)cc12 (centres unmarked) is reported as 1.9% (Dual specificity protein kinase CLK2 (CLK2, Homo sapiens, UniProt P49760); enzyme activity, inhibitor; 1 µM).
c1ccc(C(NCCNC(c2ccccc2)c2ccccc2)c2ccccc2)cc1 gave an inhibition of -2% (Adenosine receptor A2b (ADORA2B, Homo sapiens, UniProt P29275); cell-free assay; 10 µM).
CC(C)C[C@H](NC(=O)[C@H](Cc1ccccc1)NC(=O)c1cnccn1)B(O)O gave an inhibition of 77.9% (Lysosomal Pro-X carboxypeptidase (PRCP, Homo sapiens, UniProt P42785); enzyme activity, inhibitor; 33 µM).
With COc1cc(Nc2ncc(F)c(Nc3ccc4c(n3)NC(=O)C(C)(C)O4)n2)cc(OC)c1OC the inhibition was 47% (Calcium/calmodulin-dependent protein kinase type II subunit gamma (CAMK2G, Homo sapiens, UniProt Q13555); binding, competition with immobilised ligand; 10 µM).
With C#Cc1n[nH]c2c(-c3cn([C@@H](C)c4ccccc4)c(=O)[nH]c3=O)cc(F)cc12 the inhibition was -1.2% (Tyrosine-protein kinase JAK1 (JAK1, Homo sapiens, UniProt P23458); enzyme activity, inhibitor; 0.1 µM).
With COc1ccc(N=Nc2ccc3[nH]cc(CCN(C)C)c3c2)cc1 the inhibition was < 50% (5-hydroxytryptamine receptor 4 (HTR4, Homo sapiens, UniProt Q13639); ligand displacement, radioligand; 10 µM).
For Cc1nc(C(C)(C)NC(=O)O[C@@H]2CN3CCC2CC3)cs1, the inhibition was < 50% (N-terminal Xaa-Pro-Lys N-methyltransferase 1 (Homo sapiens, UniProt Q9BV86); enzyme activity, inhibitor, fluorescence; 100 µM).
With COc1ccc2[nH]c(C(O)c3ccc(Cl)cc3)c(CCNC(C)=O)c2c1 (centres unmarked) the inhibition was 40 to 50% (Calmodulin-1 (CALM1, Homo sapiens, UniProt P0DP23); enzyme activity, inhibitor; 50 µM).
